Results on 3 molecules are retold here after paper PMC8717467 (Chemical biology & drug design, 2020).

For data set [1], the system named is adhesion between CD2 protein-expressing T cells and CD58 protein overexpressing Caco-2 cells. Particulars: read-out: IC50 in cell adhesion assay, Jurkat/T cells and epithelial cells such as Caco-2 and OVCAR-3, ref A. Gokhale et al., 2011, 2013, A. S. Gokhale et al., 2015; cited from earlier work.
In data set [2] the test system is lymph node cells from type II collagen-immunized HLA-DQ8 mice. Particulars: ref A. Gokhale et al., 2013; A. S. Gokhale et al., 2015; cited from earlier work.
A short description of data set [3]: Chemical stability in buffers of different pH. It is filed as physicochemical. Particulars: pH 1.5, 7.4 and 9.6 buffers, 30 days, HPLC, zero time peak area = 100%.
Data set [4] addresses T1, adhesion between Jurkat cells (CD2 protein) and HFLS-RA cells (CD58 protein) (Homo sapiens, UniProt P19256).
T1 sequence (P19256 29-250): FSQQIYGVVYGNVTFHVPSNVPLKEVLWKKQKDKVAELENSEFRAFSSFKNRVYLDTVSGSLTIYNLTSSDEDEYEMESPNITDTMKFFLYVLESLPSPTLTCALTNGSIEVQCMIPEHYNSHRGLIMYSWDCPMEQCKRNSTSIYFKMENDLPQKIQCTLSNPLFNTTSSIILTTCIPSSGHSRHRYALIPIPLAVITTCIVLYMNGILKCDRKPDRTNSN
T1 sequence (P06729 25-351 partner): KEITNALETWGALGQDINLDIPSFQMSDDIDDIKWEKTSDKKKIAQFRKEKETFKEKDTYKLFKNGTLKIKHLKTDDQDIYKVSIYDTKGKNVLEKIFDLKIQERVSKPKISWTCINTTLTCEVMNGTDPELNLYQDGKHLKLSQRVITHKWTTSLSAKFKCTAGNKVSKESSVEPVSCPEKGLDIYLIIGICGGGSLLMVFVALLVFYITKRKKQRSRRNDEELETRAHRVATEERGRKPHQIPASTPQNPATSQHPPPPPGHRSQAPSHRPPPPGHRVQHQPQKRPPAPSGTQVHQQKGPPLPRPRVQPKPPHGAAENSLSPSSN
Particulars: read-out: IC50, Jurkat cell - HFLS-RA cell adhesion assay.

The target of data set [5] is T2, adhesion between Jurkat cells (CD2) and OVCAR-3 cells (CD58) (Homo sapiens, UniProt P19256).
T2 sequence (P19256 29-250): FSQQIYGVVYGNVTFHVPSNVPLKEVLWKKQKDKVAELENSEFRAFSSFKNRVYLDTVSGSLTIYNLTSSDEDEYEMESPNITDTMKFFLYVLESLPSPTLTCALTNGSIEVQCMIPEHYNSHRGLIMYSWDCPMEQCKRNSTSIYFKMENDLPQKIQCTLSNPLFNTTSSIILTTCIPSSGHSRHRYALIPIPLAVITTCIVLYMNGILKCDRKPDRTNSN
T2 sequence (P06729 25-351 partner): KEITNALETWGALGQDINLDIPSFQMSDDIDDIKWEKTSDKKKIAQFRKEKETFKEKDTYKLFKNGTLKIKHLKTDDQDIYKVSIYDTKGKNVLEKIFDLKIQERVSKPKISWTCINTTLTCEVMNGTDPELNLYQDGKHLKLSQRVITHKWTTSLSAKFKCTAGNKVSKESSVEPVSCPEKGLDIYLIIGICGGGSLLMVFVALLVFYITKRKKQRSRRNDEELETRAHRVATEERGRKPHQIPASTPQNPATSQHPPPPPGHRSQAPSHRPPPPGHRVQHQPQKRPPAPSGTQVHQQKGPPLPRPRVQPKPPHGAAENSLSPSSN
Particulars: read-out: IC50, Jurkat cell-OVCAR-3 cell adhesion assay.

Data set [6] can be described thus: Thermal stability. It is filed as physicochemical. An outline of the steps: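 CD spectra of the peptide in water were recorded from 25 to 85 °C in 5 °C steps, 4 scans per temperature, 185–320 nm. Samples from 25, 55 and 85 °C were checked by mass spectrometry. Separately, peptide was incubated 30 min at 25, 55 or 85 °C, then run on C-18 HPLC and reported as relative peak area from triplicate experiments.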

Data set [7] has as its system T cell proliferation of lymph node cells from peptide-immunized DQ8 mice. Description: Immunogenicity studies. It is filed as in vivo. Particulars: LNC T-cell proliferation 10 days after immunization. An outline of the steps: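 HLA-DQ8 mice were immunized with 200 μL of test peptide at 50 μg/mL. Ten days later, lymph nodes were harvested and made into single-cell suspensions. The lymph node cells were challenged in vitro with a range of peptide concentrations to measure T-cell proliferation. ConA (1 μg/mL) served as positive control. Results are stimulation index versus peptide concentration; an index above 2 counted as positive.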

The target in data set [8] is T3, CD58 adhesion domain (Homo sapiens, UniProt P19256).
T3 chain: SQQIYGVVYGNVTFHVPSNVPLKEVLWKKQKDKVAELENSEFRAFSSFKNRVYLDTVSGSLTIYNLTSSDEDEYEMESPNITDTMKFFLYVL
Description: SPR.

Bridge positions count the residues as written; N and C are the ends. Peptide text beside a SMILES is read from it.

Consider `CC[C@H](C)[C@@H]1NC(=O)[C@H](CC(=O)O)NC(=O)[C@H](CC(=O)O)NC(=O)[C@@H]2CCCN2C(=O)[C@H]2CCCN2C(=O)[C@H](CC(=O)O)NC(=O)[C@H](Cc2ccc(O)cc2)NC(=O)[C@H]([C@@H](C)CC)NC(=O)[C@H](CO)NC(=O)[C@H](CCCCN)NC1=O` [Peptide 6], for which the IC50 in data set [1] is 6.9 nM. In data set [2], the “T cell immune response in cells derived from transgenic mice that develop arthritis” value was “suppress the T cell immune response”.
With `C[C@@H]1NC(=O)[C@@H]2CSSC[C@H](NC(=O)[C@H](CC(=O)O)NC(=O)[C@H](CC(=O)O)NC(=O)CNC(=O)[C@H](CC(=O)O)NC(=O)[C@H](Cc3ccc(O)cc3)NC1=O)C(=O)N[C@@H](CCCCN)C(=O)N[C@@H](CO)C(=O)N[C@@H](C)C(=O)N1CCC[C@H]1C(=O)N1CCC[C@H]1C(=O)N[C@@H](CO)C(=O)N2` [SFTI-a1] (cyclo(APPSCAYDGDDCKS); disulfide 5-12), the “Chemical stability: degradation in buffers” value in data set [3] is on record as “not degraded significantly”. Moreover, the figures for the IC50 in data set [4] and in data set [5] were 37.2 ± 1.02 nM and 23.3 ± 4.62 nM, respectively. In data set [6] (in water, 25 to 85 °C in 5 °C steps, CD), the “Thermal stability: change of CD spectra with temperature” value is listed as “not significantly changed”. In addition, the “Thermal stability: change in HPLC peak area” value in data set [6] (incubated at 55 and 85 °C for 30 min, HPLC C-18, triplicate experiments) is on record as “no significant change in HPLC peak area”. For the same molecule, in data set [6] (samples incubated at different temperatures (25, 55, 85 °C) in solution), the “Thermal stability: mass spectrometric analysis” value was “no change in its mass”. For the same molecule, the Immunogenicity result in data set [7] was “not immunogenic”.

B1: SFTI-a1 (peptide)
chain: cyclo(CKSAPPSCAYDGDD)
modifications: disulfide 1-8
SMILES: C[C@@H]1NC(=O)[C@@H]2CSSC[C@H](NC(=O)[C@H](CC(=O)O)NC(=O)[C@H](CC(=O)O)NC(=O)CNC(=O)[C@H](CC(=O)O)NC(=O)[C@H](Cc3ccc(O)cc3)NC1=O)C(=O)N[C@@H](CCCCN)C(=O)N[C@@H](CO)C(=O)N[C@@H](C)C(=O)N1CCC[C@H]1C(=O)N1CCC[C@H]1C(=O)N[C@@H](CO)C(=O)N2
The Kd is the equilibrium constant for the complex coming apart. Low readings indicate higher affinity, high ones lower affinity. B1 registered a Kd in data set [8] of 320 nM. That is a sub-micromolar value.
